PMI activator: activators of human phosphomannose isomerase | purified human PMI, coupled resazurin fluorescence, 20 min; active compounds read high; 1 = vehicle control, 0 substrate-free wells | activation factor at 20 µM | 0.005% of 190,000 active | P34949 | AID 1214;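 active = activation factor of 2 or more at 20 µM, relative to plate controls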
Target sequence (P34949 whole entry, looked up): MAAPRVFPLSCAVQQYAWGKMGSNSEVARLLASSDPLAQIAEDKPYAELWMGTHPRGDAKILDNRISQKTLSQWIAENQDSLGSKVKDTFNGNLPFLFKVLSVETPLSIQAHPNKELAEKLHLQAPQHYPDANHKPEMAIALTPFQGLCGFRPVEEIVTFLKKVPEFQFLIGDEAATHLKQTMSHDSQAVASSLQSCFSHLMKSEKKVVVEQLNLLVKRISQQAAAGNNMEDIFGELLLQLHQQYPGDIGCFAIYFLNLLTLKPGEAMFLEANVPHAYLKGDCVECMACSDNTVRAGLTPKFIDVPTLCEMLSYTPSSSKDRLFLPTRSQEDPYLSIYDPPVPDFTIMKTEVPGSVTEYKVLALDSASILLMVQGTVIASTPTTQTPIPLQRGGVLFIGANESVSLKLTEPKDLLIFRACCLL
Calpain2 inh: blocks pig calpain II enzyme activity | purified calpain II, fluorogenic peptide substrate, 30 min | inhibition, % at 16 µM | AID 1236 | 0.37% of 220,000 active;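 active = inhibition above about 50%, limit read from the data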
PMI act satM6P: activators of human phosphomannose isomerase at near-saturating mannose 6-phosphate | 0.34% of 190,000 active | P34949 | AID 1216 | coupled PMI enzyme assay, resazurin fluorescence, 20 min; active compounds read high; 1 = untreated enzyme, 0 = substrate-free blank | activation factor at 20 µM;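 active = activation factor of 2 or more at 20 µM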
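Test system: human phosphomannose isomerase with PGI, G6PDH, diaphorase coupling enzymes / Doses: 20 µM compound, 1% DMSO / Times: enzyme reaction with compound 20 min at room temperature / Measured by: Diaphorase-driven resazurin-to-resorufin fluorescence, excitation 544, emission 590 nm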
L major viab: inhibitors of Leishmania major promastigote growth. 9% of 200,000 active. Leishmania major promastigotes, resazurin fluorescence viability. AID 1063. inhibition, % at 10 µM; in the data active = inhibition above about 50%;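 note: promastigotes grown with compound for 44 hours at 28 °C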
Rad51 HR inh: blocks human Rad51 in homologous recombination. Q06609. 0.085% of 200,000 active. hRad51 DNA strand exchange, fluorescence dequenching. inhibition, % at 10 µM;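 active = inhibition above 40% at the single screening dose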;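 note: 0% = DMSO control wells and 100% = blanks with heterologous ssDNA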
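Test system – preformed human Rad51 ssDNA filaments · Reagent – Donor/quencher-labelled 47-bp dsDNA substrate · Incubation – 37 °C 15-min filament assembly, 30-min compound preincubation, 15-min exchange · Signal – FRET fluorescence dequenching, excitation 485 nm, emission 520 nm · Read-out – percent inhibition from fluorescence, normalised to plate control and blank means · Benchmarks – plate control and blank wells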
WT yeast gro inh: growth inhibition of WT yeast, mitochondrial fusion screen. mitochondrial fusion phenotypic screen, WT strain. inhibition, % at 10 µM. 2.1% of 190,000 active. AID 1362; in the data active = inhibition above about 58%; tested in S. cerevisiae
Starred values were filed as active, the others as inactive; i = inactive; . = not tested or not shown. An excerpt weighted towards active compounds, which were near 9.8% of everything screened.

SMILES | PMI activator | Calpain2 inh | PMI act satM6P | L major viab | Rad51 HR inh | WT yeast gro inh
COCC(C)NC(=S)NCCc1ccc(Cl)cc1Cl (centres undefined) | 1 | 0 | 1 | 3 | 6 | 61*
CCOc1ccc(CCNC(=O)CSCc2ccc(C)cc2)cc1OCC | 0.8 | 24 | 0.9 | 1 | . | 9
CCOC(=O)c1ccc(Oc2cc(C)nc(Cl)n2)cc1 | . | -5 | . | . | -2 | .
CCN(CC)C(=S)Nc1ccc(Cl)c(Cl)c1 | 1 | 22 | 1 | 62* | -9 | 17
NC(=S)NC(=O)/C=C/c1ccccc1 | 1.1 | -26 | 1 | 15 | 41* | 6
Cc1cc(=O)oc2c(CN3CC(C)OC(C)C3)c(O)c(Cl)cc12 (centres undefined) | 1 | i | 0.8 | -8 | 1 | -3
CN1CCN(CCCCOc2ccccc2C=O)CC1 | 1.1 | -20 | 1.1 | 100* | 3 | 12
CC(=O)N1CCN(c2nc(-c3cccs3)nc3ccccc23)CC1 | 0.9 | 35 | 1 | 77* | -9 | 8
CCC(C)NCC(=O)Nc1cc(S(=O)(=O)N(CC)c2ccccc2)ccc1Cl (centres undefined) | 1 | 9 | 1 | 64* | . | 3
O=C(Cn1c(=O)oc2cccnc21)Nc1ccccc1Oc1ccc(Cl)cc1Cl | . | -5 | . | . | 15 | .
CCC(C)NC(=O)COC(=O)Cc1sc(N)nc1-c1ccc(C)cc1 (centres undefined) | 1 | -29 | 1 | -3 | 11 | 6
COc1ccc(-n2ncc(S(=O)(=O)c3ccccc3)c2-c2ccc(Cl)cc2)cc1 | 0.8 | 52* | 0.8 | 99* | -7 | 53
CCOc1cc(/C=C2/SC(=O)N(CC(=O)N3CCc4ccccc4C3)C2=O)ccc1OCC(=O)O | 1 | -174 | 1 | -5 | 4 | -20
O=C(CSc1nc2ccccc2c(=O)n1-c1ccccc1)NCc1ccco1 | 1 | -8 | 1 | 61* | 10 | 6
COc1ccc(Cl)cc1C(=O)C1CCCN(Cc2cnc(N3CCOCC3)s2)C1 (centres undefined) | 0.9 | -7 | 0.9 | 4 | 13 | 8
Cc1ccc(C)c(S(=O)(=O)NCc2ccc(C(=O)N3CCC(Cc4ccccc4)CC3)cc2)c1 | 0.8 | -13 | 0.8 | 27 | -8 | 54
CNc1ccc(/C=C/C(=O)c2cccc3ccccc23)cc1[N+](=O)[O-] | 1 | -2 | 0.9 | 99* | 23 | 18
COc1ccccc1NC(=S)N1CCn2cccc2C1c1cccnc1 (centres undefined) | 1 | -17 | 1 | 78* | 6 | 0
Clc1ccc(OCCn2ccnc2)c(Br)c1 | 1 | 20 | 1 | 31 | -1 | 48
C(=N\Nc1nc2ccccc2[nH]1)/c1cccc2nccnc12 | . | -20 | . | . | 11 | .
O=C(c1ccc(Cl)cc1)N(Cc1ccccc1F)N1C(=O)CCCC1=O | 1 | 9 | 1 | 0 | -1 | 0
CCCS(=O)(=O)c1nc(S(=O)(=O)c2ccc(C)cc2)c(N2CCc3ccccc3C2)s1 | 1.2 | 7 | 1.4 | 61* | -11 | -10
N/C(=N\OC(=O)C1CCCCC1)c1cccc([N+](=O)[O-])c1 | 1 | 8 | 0.9 | -6 | . | -16
O=C(CCSc1nc(-c2ccco2)cc(C(F)(F)F)n1)N1CCN(c2ccccc2)CC1 | 0.8 | -8 | 0.8 | -7 | -3 | 62*
CC(=O)c1cc(-c2ccccc2)n(CC(=O)N2CCC(N3CCCCC3)CC2)c1C | 0.9 | 2 | 0.9 | 95* | -12 | -3
SMILES | PMI activator | Calpain2 inh | PMI act satM6P | L major viab | Rad51 HR inh | WT yeast gro inh
C/C(O)=C(\N=Nc1cc(C)ccc1O)C(N)=O | 1 | -24 | 0.7 | -11 | -11 | -12
CC(CCc1ccccc1)NC(=O)CN1CCN(c2ccc(O)cc2)CC1 (centres undefined) | 0.6 | -14 | 0.3 | 64* | -25 | -11
O=C(COc1ncnc2sccc12)NC1CCS(=O)(=O)C1 (centres undefined) | . | -29 | . | . | -1 | .
Fc1ccc(C2c3[nH]c4ccccc4c3CCN2Cc2cccn2-c2ncccn2)cc1 (centres undefined) | . | -53 | . | 67* | 1 | 23
Cc1cc(OCCN2CCCCCC2)ccc1[N+](=O)[O-] | 1 | 4 | 1 | 92* | -10 | 9
COc1ccc(Nc2nc(C)c3ccccc3n2)cc1 | 0.9 | 13 | 0.9 | 34 | -2 | 1
O=C1/C(=C/c2ccc([N+](=O)[O-])cc2)C=C(c2ccccc2)N1c1ccccc1 | 1 | 6 | 1 | -3 | 12 | -10
O=C1C=C(NCCN2CCOCC2)C(=O)c2cnccc21 | 0.7 | 8 | 0.5 | 99* | -6 | 4
CCN1CCN(C(=O)C(=O)c2c(C)[nH]c3ccccc23)CC1 | 1.1 | 9 | 1.1 | -5 | 9 | -7
CCN(C(=O)COC(=O)c1cccnc1Nc1cccc(C(F)(F)F)c1)C1CCS(=O)(=O)C1 (centres undefined) | 0.9 | -16 | 1 | 59* | -3 | -13
Cc1ccc(S(=O)(=O)N(C)c2ccc(C)c([N+](=O)[O-])c2)cc1 | 1 | 50* | 1.1 | 1 | -5 | 3
CC(C)CC(=O)Nc1nnc(SCC(=O)Nc2ccc(F)cc2)s1 | 1.1 | 54* | 1.1 | 9 | 14 | -8
NNc1nc(-c2ccccc2)cc(-c2ccccc2O)n1 | 1.2 | -19 | 1.2 | 89* | 0 | 10
COc1cc(C(C)=O)ccc1OCC(O)CN(CCO)Cc1ccccc1 (centres undefined) | 1 | 1 | 1 | -5 | 6 | -25
CC1(C)Cc2cccc(C(=O)NC3CCN(Cc4ccccc4)CC3)c2O1 | . | -1 | . | . | 5 | .
C/C(CC(=O)NC12CC3CC(CC(C3)C1)C2)=N\NC(=O)c1ccc(C)cc1 | 1 | -23 | 1 | -5 | 3 | -3
CC(C)OC(=O)c1c(NC(=O)CCn2nnc3ccccc32)sc2c1CCCC2 | 0.9 | -37 | 0.9 | 28 | -2 | -16
O=C(Oc1cccc(-n2cnnn2)c1)c1ccco1 | 0.9 | -11 | 0.9 | -2 | 1 | -18
Cc1cc(C)c2nc(C(F)(F)F)nc(NCCCN3CCOCC3)c2c1 | 0.9 | -51 | 0.9 | 95* | 8 | 65
CC(/C=N/NC(=O)c1cc(-c2ccccc2)nc2ccccc12)=C\c1ccco1 | 0.7 | -59 | 0.4 | 98* | . | 13
COc1ccc2nc(Sc3c([N+](=O)[O-])nc(C)n3Cc3ccccc3)[nH]c2c1 | 1 | 29 | 0.9 | 87* | -1 | 9
COc1cc(CNCc2ccccn2)ccc1OCC(N)=O | 1 | -2 | 1 | -2 | -26 | -5
CCc1nnc(NC(=O)c2ccc(S(=O)(=O)N(CC(C)C)CC(C)C)cc2)o1 | 1.3 | 24 | 1.2 | 96* | 4 | 72*
